This is a sample that favours compounds with a hit; in the whole collection about 3.5% have one here.
RGS4 block: human RGS4 inhibition | P49798 | HEK293 M3R/RGS4 inducible, Fluo-4 calcium flux; hits give high values; triggered by carbachol at its EC20 | B-score at 10 µM | actives 0.45% (n = 310,000) | AID 463165;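 active = B-score, a plate-corrected calcium signal, over three deviations above library mean, with baseline fluorescence within five deviations of library mean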;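 note: RGS4 expression induced by doxycycline in cells with stable M3 receptor; B-score is computed from the integrated fluorescence ratio over baseline after carbachol; higher B-score means a larger calcium signal and so more RGS4 inhibition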
Target sequence (P49798 whole entry, looked up): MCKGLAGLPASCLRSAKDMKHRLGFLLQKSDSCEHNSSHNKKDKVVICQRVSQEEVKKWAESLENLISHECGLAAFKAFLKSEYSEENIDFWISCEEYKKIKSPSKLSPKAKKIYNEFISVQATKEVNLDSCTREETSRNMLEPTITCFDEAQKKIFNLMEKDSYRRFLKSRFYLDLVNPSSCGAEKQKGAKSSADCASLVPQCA
MrgX1 PAM: human MrgX1 positive allosteric modulation, primary screen; B-score at 10 µM; MrgX1-HEK293, Fluo-4 calcium flux, FDSS; hits give high values; Q96LB2; AID 588675; actives 0.63% (n = 310,000);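 active = plate-corrected calcium response at least 3 library SD above typical, normal starting fluorescence, not activating the receptor alone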;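 note: compound read alongside a low EC10 to EC30 dose of BAM8-22 agonist; peak minus trough fluorescence over baseline measured at the second addition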
Target sequence (Q96LB2 whole entry, looked up): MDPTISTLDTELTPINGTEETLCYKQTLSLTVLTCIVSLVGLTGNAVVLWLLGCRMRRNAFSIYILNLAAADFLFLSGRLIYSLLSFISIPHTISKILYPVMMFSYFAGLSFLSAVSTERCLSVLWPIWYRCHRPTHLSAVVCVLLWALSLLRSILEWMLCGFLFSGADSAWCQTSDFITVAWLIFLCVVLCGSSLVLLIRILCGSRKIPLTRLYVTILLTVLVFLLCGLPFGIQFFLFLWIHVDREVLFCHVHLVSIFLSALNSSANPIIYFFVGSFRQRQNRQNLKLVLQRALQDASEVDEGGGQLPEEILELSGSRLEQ
MrgX1 antagonist: blocks BAM8-22 activation of human MrgX1 receptor. Q96LB2. MRGX1-HEK293 calcium flux, Fluo-4, BAM8-22 antagonism; hits give low values. B-score at 10 µM. actives 1.3% (n = 310,000). AID 588676;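 active = calcium-response B-score plate-corrected more than 3 library SD below zero, starting fluorescence within 5 deviations, no agonist response on first addition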;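 note: peak minus trough fluorescence over baseline after final BAM8-22 challenge near maximal dose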
RGS4 pot: potentiators or activators of RGS4 | HEK293 M3R/inducible RGS4, carbachol calcium flux Fluo4; hits give low values | B-score at 10 µM | actives 0.92% (n = 310,000) | AID 463111;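 active = B-score of the integrated calcium signal more than 4 SD below the library mean, with starting fluorescence not abnormally high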;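 note: negative B-score means reduced calcium response which marks RGS4 activation or potentiation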
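Also added: carbachol at ECmax as muscarinic agonist stimulus; Assay system: HEK293 cells with stable M3R and inducible RGS4; Timing: overnight RGS4 induction, 30 min dye load 37 °C, 20 min compound RT; Measured by: Fluo4-AM (2 µM) calcium-flux fluorescence, kinetic read.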
MrgX1 agonist: human MrgX1 receptor agonism, primary screen; actives 0.44% (n = 310,000); B-score at 10 µM; MrgX1-HEK293 cells, Fluo-4 calcium fluorescence, agonist mode; hits give high values; Q96LB2;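 active = calcium response B-score plate-corrected fluorescence ratio at least 3 library SD, with starting fluorescence B-score inside 5 SD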
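Test system: HEK293 cells stably expressing human MrgX1 receptor; amount: 15,000 cells per well; doses: compound delivered in addition one of three; times: overnight plating before 1 h dye loading; detection: Fluo-4 NW calcium-flux fluorescence, kinetic read; read-out basis: B-scored fluorescence response ratio; controls: positive and negative controls per plate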
MrgX1 antag conf: human MrgX1 receptor antagonism, re-confirmation screen; remaining BAM8-22 calcium response % of control (hits give low values), % at 10 µM; shares compounds with MrgX1 antagonist; actives 19% (n = 2,300); AID 602420; MrgX1-HEK293, BAM8-22 calcium flux, Fluo-4; hits give low values;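 active = remaining agonist calcium response no higher than 100% minus 3 SD of agonist-only control wells, with starting fluorescence near control levels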;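 note: agonist BAM8-22 given at a near maximal EC90 to ECmax level; peak minus minimum fluorescence divided by baseline after agonist addition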
HEK293 Ca flux: activity in parental HEK293 cells lacking MrgX1; shares compounds with MrgX1 antagonist; Fluo-4 calcium fluorescence, FDSS; fluorescence ratio F(max-min)/F0 at 10 µM; actives 2% (n = 4,000); AID 624111;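 active = duplicate-averaged calcium fluorescence ratio at least three times the standard deviation of buffer wells, a nonspecific response in parental cells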
HEK293 Ca counter: counter-screen for MrgX1 allosteric activators: effect in parental HEK293 cells | parental HEK293 calcium flux, Fluo-4 fluorescence ratio; hits give high values | actives 0.4% (n = 4,000) | shares compounds with MrgX1 antagonist | fluorescence ratio F(max-min)/F0 at 10 µM;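 active = calcium fluorescence ratio, averaged over duplicates, at least 3 SD of the buffer-well ratio, meaning a nonspecific response in receptor-free cells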;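 note: untransfected parental HEK293 lacking MrgX1 used as counterscreen for MrgX1 allosteric activators; fluorescence change taken during the second addition on a kinetic imager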
HEK293 Ca cntr2: counter-screen for MrgX1 activators: effect in parental HEK293 cells | shares compounds with MrgX1 antagonist | Fluo-4 calcium fluorescence (FDSS); hits give high values | fluorescence ratio F(max-min)/F0 at 10 µM | actives 8.7% (n = 4,000) | AID 624115;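 active = calcium fluorescence ratio at least three times the spread of buffer wells, meaning a non-specific response in parental cells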
* marks the source's active call; other numbers are inactive results; i = inactive; x = not tested or not shown.

SMILES | RGS4 block | MrgX1 PAM | MrgX1 antagonist | RGS4 pot | MrgX1 agonist | MrgX1 antag conf | HEK293 Ca flux | HEK293 Ca counter | HEK293 Ca cntr2
O=C(NCCCN1CCOCC1)c1cccs1 | x | i | -8.8* | x | i | 79%* | i | i | i
Cc1cccc(N(C)S(=O)(=O)c2cc3c(cc2C)n(C)c(=O)c(=O)n3C)c1 | i | i | -4.7* | i | i | i | i | i | i
Cc1ccc(S(=O)(=O)N2CCOCC2)cc1C(=O)Nc1nc(-c2cccnc2)cs1 | i | i | -13* | i | i | i | i | i | i
Cc1cc(=O)oc2cc(OCC(=O)Nc3ccc(S(=O)(=O)N(C)C)cc3)ccc12 | i | i | i | i | i | x | x | x | x
Cc1cccc(Cn2cc(/C=C/[N+](=O)[O-])c3ccccc32)c1 | i | i | i | i | i | x | x | x | x
O=C(c1ccoc1)N1CCCC(N2CCN(c3cccc(Cl)c3)CC2)C1 (stereo not given) | i | i | i | i | i | x | x | x | x
O=C(CNC(=O)C1CCCCC1)NC1CCCCC1 | i | i | -4.7* | i | i | i | i | i | i
COC(=O)N/N=C/c1cn(Cc2c(Cl)cccc2Cl)c2ccccc12 | i | i | i | i | i | x | x | x | x
OC(CCN1CCCCC1)(c1ccccc1)c1ccccc1 | i | i | -7.1* | i | i | i | i | i | i
CCN(CC(=O)Nc1c(F)cccc1F)C(=O)C1(c2ccccc2)CC1 | i | i | i | i | i | x | x | x | x
Cc1ccccc1Cn1ccc(NC(=O)c2nc3ncccn3n2)n1 | x | i | -5.7* | x | i | i | i | i | i
COC(=O)c1cc(NC(=O)Nc2cccc(Cl)c2)ccc1Cl | i | i | -4.7* | i | i | 82%* | i | i | i
Cc1ccc(C)c(S(=O)(=O)NCCN2CCOCC2)c1 | i | i | i | i | i | x | x | x | x
CCc1ccccc1S(=O)(=O)c1c(C)cc(C)nc1Cl | i | i | -5* | i | i | i | i | i | i
CCN(CC)CCn1c2c(c(SCC(=O)Nc3ccc(F)c(F)c3)nc1=O)CCC2 | i | i | -9.5* | i | i | i | i | i | i
CC(=O)c1ccc(NC(=O)C(C)NCc2ccccc2Cl)cc1 (stereo not given) | i | i | -6.2* | i | i | i | i | i | i
Cn1c(SCC(=O)Nc2cccc(S(=O)(=O)NC3=NCCCCC3)c2)nnc1-c1ccccc1 | i | i | i | i | i | x | x | x | x
Cc1ncoc1C(=O)N1CCCC(C(=O)c2cccc(OC(C)C)c2)C1 (stereo not given) | i | i | -6.1* | i | i | i | i | i | i
OC(CCN1CCCC1)(c1ccccc1)C1CCCCC1 (stereo not given) | i | i | i | i | i | x | x | x | x
COc1cc(NC(=O)CCN2CCN(c3ccccc3F)CC2)cc(OC)c1 | i | i | -4.8* | i | i | i | i | i | i
COc1ccc(S(=O)(=O)Nc2nc3ccccc3nc2Nc2ccc3c(c2)OCO3)cc1 | i | i | -5.1* | i | i | i | i | i | i
COc1cccc(C(=O)NCCCn2ccnc2)c1 | i | i | i | i | i | x | x | x | x
CCOc1ccc(OCc2ccc(C(=O)N3CCCC3)o2)cc1 | i | i | i | i | i | x | x | x | x
O=C1C(=O)N(Cc2cccnc2)C(c2cccc(Br)c2)/C1=C(/O)c1ccc2c(c1)OCO2 (stereo not given) | i | i | i | i | i | x | x | x | x
CC(C)n1c(NCc2cc(Cl)ccc2O)nc2ccccc21 | i | i | -7.1* | i | i | i | i | i | i
SMILES | RGS4 block | MrgX1 PAM | MrgX1 antagonist | RGS4 pot | MrgX1 agonist | MrgX1 antag conf | HEK293 Ca flux | HEK293 Ca counter | HEK293 Ca cntr2
O=C1N[C@@H](Cc2cn(S(=O)(=O)c3c(F)c(F)c(F)c(F)c3F)c3ccccc23)C(=O)N[C@H]1Cc1ccccc1 | i | i | i | i | i | x | x | x | x
O=C(COc1cccc(NC(=O)c2cccs2)c1)c1ccc(F)cc1 | i | i | -4.9* | i | i | i | i | i | i
CC1(C)NC(=O)N(CC(=O)N2CCN(c3cccc(C(F)(F)F)c3)CC2)C1=O | i | i | -6.5* | i | i | 67%* | i | i | i
O=C(c1cccc(N2CCCC2=O)c1)N1CCN(c2cccc(Cl)c2)CC1 | i | i | i | i | i | x | x | x | x
CCN(CC)c1ccc(NC(=O)CNCc2ccccc2Cl)c(C)c1 | i | i | i | i | i | x | x | x | x
OCCC1CN(CCCn2cccn2)CCN1C1CCCCC1 (stereo not given) | i | x | x | i | x | x | x | x | x
CC(=O)c1c(C)[nH]c(C(=O)Nc2nc(-c3ccc(-c4ccccc4)cc3)cs2)c1C | i | i | -12* | i | i | 52%* | i | i | i
COc1ccc(C(=O)Nc2ccc(OCC(=O)N3CCOCC3)cc2)c(OC)c1OC | i | i | i | i | i | x | x | x | x
COc1ccc(N2CC(O)=C(c3nc(-c4ccc(F)cc4)cs3)C2=N)cc1OC | i | i | -6.8* | i | i | i | i | i | i
O=C(NCc1ccccn1)c1ccc(Cl)c(S(=O)(=O)N2CCOCC2)c1 | i | i | i | i | i | x | x | x | x
O=C(NCc1ccc2c(c1)OCO2)c1cccc(Cl)c1 | i | i | -5.2* | i | i | i | i | i | i
CCC1=C(OC(=O)N(CC)CC)N2C(=O)OC(=NCC3CC3)[C@]2(Cc2ccccc2)[C@H]2C1=CC[C@H]1C(=O)N(c3ccccc3)C(=O)[C@H]12 | i | i | i | i | i | x | x | x | x
COCCN(C(=O)COC(=O)Cc1cccc(OC)c1)c1c(N)n(CC(C)C)c(=O)[nH]c1=O | i | i | i | i | i | x | x | x | x
CCC(=O)N(CCc1ccccc1)Cc1cc2ccc(OC)cc2[nH]c1=O | i | i | i | i | i | x | x | x | x
